pIC50: −log10 of the molar value. Active and inactive are the calls of the source. The rule behind the calls is not given here.
Tests used:
[1] = Inhibition of HIF1 (unknown origin) expressed in HEK293 cells assessed as reduction in hypoxia-induced HIF1 activation pre-incubated for 1 hrs before hypoxia exposure for 24 hrs by luciferase reporter gene assay; assay type: cell-based; conditions: Homo sapiens
Method in brief: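 HEK293 cells stably carrying HRE reporter plasmid p2.1, seeded at 8.0×10^4 per well and grown 24 h in normoxia. Medium changed to fresh medium with 0.25% DMSO and a range of compound concentrations for 1 h, then 24 h at 1% O2 or normoxia. Luciferase activity normalised to protein content. IC50 as mean ± SD, n = 3.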

MCF7 [2] = experiment: Cytotoxicity against human MCF7 cells assessed as reduction in cell viability incubated for 24 hrs by MTT assay; assay type: functional, cell-based; conditions: MCF7, 24 h
Method in brief: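 MCF-7 cells seeded at 8.0×10^3 per well and treated with compound for 24 h. MTT 0.5 mg/mL added for 4 h at 37 °C after medium exchange, then DMSO lysis and absorbance at 570 nm. IC50 as mean ± SD, n = 3.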

MCF7 [3] = experiment: Cytotoxicity against human MCF7 cells assessed as reduction in cell viability incubated for 72 hrs by MTT assay; assay type: functional, cell-based; conditions: MCF7, 72 h
Method in brief: (§1)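 Cells seeded overnight at 3.0×10^3 (A549), 5.0×10^3 (HT29) or 4.0×10^3 (MCF-7, MDA-MB-231) per well, then exposed to compound for 72 h. Medium replaced, MTT 0.5 mg/mL added for 4 h at 37 °C, cells lysed in DMSO, absorbance read at 570 nm. IC50 as mean ± SD, n = 3. Final DMSO below 1.0%.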

MDA-MB-231 = experiment: Cytotoxicity against human MDA-MB-231 cells assessed as reduction in cell viability incubated for 72 hrs by MTT assay; assay type: functional, cell-based; conditions: MDA-MB-231, 72 h; method in brief: as §1
A549 = experiment: Cytotoxicity against human A549 cells assessed as reduction in cell viability incubated for 72 hrs by MTT assay; assay type: functional, cell-based; conditions: A549, 72 h; method in brief: as §1
[4] = Retardation factor of the compound
HT-29 = experiment: Cytotoxicity against human HT-29 cells assessed as reduction in cell viability incubated for 72 hrs by MTT assay; assay type: functional, cell-based; conditions: HT-29, 72 h; method in brief: as §1
MCF7 [5] = experiment: Inhibition of hypoxia-induced HIF1 protein expression in human MCF7 cells incubated for 16 hrs by Western blot analysis; assay type: functional, cell-based
Method in brief: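 MCF-7 cells (2.5×10^6 per 100 mm dish) exposed to several compound concentrations for 16 h under 20% or 1% O2. Lysates run on 8% SDS-PAGE and blotted to nitrocellulose. Blocked in 5% milk, probed with anti-HIF-1α (1:1000) and β-actin (1:3000), then HRP secondary. Detected by chemiluminescence.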

MCF7 [6] = experiment: Inhibition of hypoxia-induced HIF1 mRNA expression in human MCF7 cells incubated for 16 hrs by RT-PCR analysis; assay type: functional, cell-based
[7] = Binding affinity to synthetic d(ACGTAGAACGT) dsDNA assessed as melting temperature at 2.5 uM by SYBR green I dye dependent differential scanning fluorimetry based thermal denaturation method (reference value: 44.2 +/- 1.0 degC)
MCF7 [8] = experiment: Cytotoxicity against human MCF7 cells assessed as reduction in cell viability; assay type: functional, cell-based
Method in brief: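 MTT viability assay. For the 72 h format, cells were plated overnight at 4.0×10^3 cells/well and then exposed to compounds for 72 h. For the 24 h screening format, cells were plated at 8.0×10^3 cells/well and exposed for 24 h. Medium was then refreshed, MTT was added at 0.5 mg/mL for 4 h at 37 °C, and cells were lysed in DMSO. Absorbance was read at 570 nm. IC50 reported as mean ± SD, n = 3.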

[9] = Inhibition of HIF1 (unknown origin) expressed in HEK293 cells assessed as reduction in hypoxia-induced HIF1 activation by luciferase reporter gene assay; assay type: cell-based; conditions: Homo sapiens
Method in brief: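 HEK293 clone stably carrying the p2.1 HRE-luciferase reporter, seeded at 8.0×10^4 cells/well and grown 24 h under normoxia. Cells were given fresh medium containing 0.25% DMSO and a range of compound concentrations for 1 h, then held under hypoxia (1% O2) or normoxia for 24 h. Luciferase activity was measured with a kit and normalised to protein content. IC50 reported as mean ± SD, n = 3.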

[10] = Binding affinity to synthetic 5'-FAM-CCCTACGTATATGAAAATATACGTAGGG-BHQ1-3' dsDNA assessed as melting temperature at 2.5 uM by SYBR green I dye dependent differential scanning fluorimetry based thermal denaturation method (reference value: 70.7 +/- 0.0 degC)

Row | Compound | pIC50 [1] | pIC50 (MCF7 [2]) | pIC50 (MCF7 [3]) | pIC50 (MDA-MB-231) | pIC50 (A549) | Rm [4] | pIC50 (HT-29) | inhibition (MCF7 [5]) | inhibition (MCF7 [6]) | Tm [7] | pIC50 (MCF7 [8]) | pIC50 [9] | Tm [10]
1 | CC(C)[C@H]1C(=O)OC[C@@H](NC(=O)c2cnc3ccccc3n2)C(=O)N[C@@H](C)C(=O)N(C)[C@H]2CCCC[C@@H](C(=O)N1C)N(C)C(=O)[C@H](C)NC(=O)[C@H](NC(=O)c1cnc3ccccc3n1)COC(=O)[C@H](C(C)C)N(C)C2=O | 8.20 | 6.91 | 7.63 | 7.60 | 7.14 | 0.32 | 7.24 |  |  |  |  |  | 
2 | CC(C)[C@H]1C(=O)OC[C@@H](NC(=O)c2cnc3ccccc3n2)C(=O)N[C@@H](C)C(=O)N(C)[C@H]2CSSC[C@@H](C(=O)N1C)N(C)C(=O)[C@H](C)NC(=O)[C@H](NC(=O)c1cnc3ccccc3n1)COC(=O)[C@@H](C(C)C)N(C)C2=O | 5.70 | 4.61 |  |  |  | 0.24 |  |  |  |  |  |  | 
3 | CSC[C@H]1C(=O)N(C)[C@@H](C(C)C)C(=O)OC[C@@H](NC(=O)c2cnc3ccccc3n2)C(=O)N[C@@H](C)C(=O)N(C)[C@@H](CSC)C(=O)N(C)[C@@H](C(C)C)C(=O)OC[C@@H](NC(=O)c2cnc3ccccc3n2)C(=O)N[C@@H](C)C(=O)N1C | 6.65 | 5.37 |  |  |  | 0.34 |  |  |  |  |  |  | 
4 | CC(C)[C@@H]1C(=O)OC[C@H](NC(=O)c2cnc3ccccc3n2)C(=O)N[C@H](C)C(=O)N(C)[C@@H]2CSSC[C@H](C(=O)N1C)N(C)C(=O)[C@@H](C)NC(=O)[C@@H](NC(=O)c1cnc3ccccc3n1)COC(=O)[C@@H](C(C)C)N(C)C2=O | < 4.00 | < 4.00 |  |  |  | 0.15 |  | inactive | inactive |  |  |  | 
5 | CC(C)[C@H]1C(=O)OC[C@@H](NC(=O)c2nc3ccccc3cc2O)C(=O)N[C@@H](C)C(=O)N(C)[C@H]2C/C=C\C[C@@H](C(=O)N1C)N(C)C(=O)[C@H](C)NC(=O)[C@H](NC(=O)c1nc3ccccc3cc1O)COC(=O)[C@H](C(C)C)N(C)C2=O | 10.05 |  | 9.66 |  |  | 0.52 |  | Dose-dependent effect |  | 54.3 °C |  |  | 
6 | CC(C)[C@H]1C(=O)OC[C@@H](NC(=O)c2cnc3ccccc3n2)C(=O)N[C@@H](C)C(=O)N(C)[C@H]2C[Se]C[C@@H](C(=O)N1C)N(C)C(=O)[C@H](C)NC(=O)[C@H](NC(=O)c1cnc3ccccc3n1)COC(=O)[C@H](C(C)C)N(C)C2=O | 8.70 |  | 8.15 | 8.17 | 7.84 | 0.2 | 7.93 | Dose-dependent effect |  |  |  |  | 
7 | CC(C)[C@H]1C(=O)OC[C@@H](NC(=O)CNC(=O)c2cnc3ccccc3n2)C(=O)N[C@@H](C)C(=O)N(C)[C@H]2CSSC[C@@H](C(=O)N1C)N(C)C(=O)[C@H](C)NC(=O)[C@H](NC(=O)CNC(=O)c1cnc3ccccc3n1)COC(=O)[C@H](C(C)C)N(C)C2=O | < 4.00 | 4.87 |  |  |  | -0.05 |  |  |  |  |  |  | 
8 | CC(=O)N[C@@H]1COC(=O)[C@H](C(C)C)N(C)C(=O)[C@@H]2CSSC[C@@H](C(=O)N(C)[C@@H](C(C)C)C(=O)OC[C@@H](NC(C)=O)C(=O)N[C@@H](C)C(=O)N2C)N(C)C(=O)[C@H](C)NC1=O | < 4.00 | 4.81 |  |  |  | -0.3 |  |  |  |  |  |  | 
9 | CC(C)[C@H]1C(=O)OC[C@@H](NC(=O)c2cnc3ccccc3n2)C(=O)N[C@@H](C)C(=O)N(C)[C@H]2CSSC[C@@H](C(=O)N1C)N(C)C(=O)[C@H](C)NC(=O)[C@H](NC(=O)c1cnc3ccccc3n1)COC(=O)[C@H](C(C)C)N(C)C2=O [TRIOSTIN] | 7.57 | 5.70 | 6.67 | 6.75 | 6.49 | 0.15 | 6.47 |  |  | 47.2 °C | 5.39 | 7.57 | 78 °C
10 | CC(C)[C@H]1C(=O)OC[C@@H](NC(=O)c2cnc3ccccc3n2)C(=O)N[C@@H](C)C(=O)N(C)[C@H]2CSC(C)(C)SC[C@@H](C(=O)N1C)N(C)C(=O)[C@H](C)NC(=O)[C@H](NC(=O)c1cnc3ccccc3n1)COC(=O)[C@H](C(C)C)N(C)C2=O | 7.60 | 5.23 |  |  |  | 0.31 |  |  |  |  |  |  | 
11 | CC(C)[C@H]1C(=O)OC[C@@H](NC(=O)c2cnc3ccccc3n2)C(=O)N[C@@H](C)C(=O)N(C)[C@@H](CS)C(=O)N(C)[C@@H](C(C)C)C(=O)OC[C@@H](NC(=O)c2cnc3ccccc3n2)C(=O)N[C@@H](C)C(=O)N(C)[C@@H](CS)C(=O)N1C | 7.49 | 5.57 |  |  |  | 0.28 |  |  |  |  |  |  | 
12 | CC(C)[C@H]1C(=O)OC[C@@H](NC(=O)c2cnc3ccccc3n2)C(=O)N[C@@H](C)C(=O)N(C)[C@H]2C/C=C\C[C@@H](C(=O)N1C)N(C)C(=O)[C@H](C)NC(=O)[C@H](NC(=O)c1cnc3ccccc3n1)COC(=O)[C@H](C(C)C)N(C)C2=O | 9.00 | 7.87 | 8.54 | 8.49 | 8.28 | 0.25 | 8.21 | Dose-dependent effect |  | 52.5 °C |  |  | 81.3 °C
13 | CC(C)[C@@H]1C(=O)OC[C@@H](NC(=O)c2cnc3ccccc3n2)C(=O)N[C@@H](C)C(=O)N(C)[C@H]2CSSC[C@@H](C(=O)N1C)N(C)C(=O)[C@H](C)NC(=O)[C@H](NC(=O)c1cnc3ccccc3n1)COC(=O)[C@@H](C(C)C)N(C)C2=O | 6.23 | 5.21 |  |  |  | 0.25 |  |  |  |  |  |  | 
14 | CSC1SC[C@H]2C(=O)N(C)[C@@H](C(C)C)C(=O)OC[C@@H](NC(=O)c3cnc4ccccc4n3)C(=O)N[C@@H](C)C(=O)N(C)[C@@H]1C(=O)N(C)[C@@H](C(C)C)C(=O)OC[C@@H](NC(=O)c1cnc3ccccc3n1)C(=O)N[C@@H](C)C(=O)N2C (some centres undefined) | 9.46 | 8.26 | 8.70 | 8.64 | 8.33 | 0.28 | 8.46 |  | inactive | 55.8 °C | 8.26 | 9.46 | 81.6 °C
15 | CC(=O)SC[C@H]1C(=O)N(C)[C@@H](C(C)C)C(=O)OC[C@@H](NC(=O)c2cnc3ccccc3n2)C(=O)N[C@@H](C)C(=O)N(C)[C@@H](CSC(C)=O)C(=O)N(C)[C@@H](C(C)C)C(=O)OC[C@@H](NC(=O)c2cnc3ccccc3n2)C(=O)N[C@@H](C)C(=O)N1C | 6.63 | 5.06 |  |  |  | 0.23 |  |  |  |  |  |  | 
16 | CC(C)[C@H]1C(=O)OC[C@@H](NC(=O)c2cnc3ccccc3n2)C(=O)N[C@@H](C)C(=O)N(C)[C@H]2CSC[C@@H](C(=O)N1C)N(C)C(=O)[C@H](C)NC(=O)[C@H](NC(=O)c1cnc3ccccc3n1)COC(=O)[C@H](C(C)C)N(C)C2=O | 8.62 |  | 8.01 | 8.10 | 7.79 | 0.2 | 7.79 | Dose-dependent effect |  |  |  |  | 
17 | CC[C@H](C)[C@H]1C(=O)OC[C@@H](NC(=O)c2cnc3ccccc3n2)C(=O)N[C@@H](C)C(=O)N(C)[C@H]2CSSC[C@@H](C(=O)N1C)N(C)C(=O)[C@H](C)NC(=O)[C@H](NC(=O)c1cnc3ccccc3n1)COC(=O)[C@H]([C@@H](C)CC)N(C)C2=O | 7.22 | 5.40 |  |  |  | 0.45 |  |  |  |  |  |  | 
18 | CC[C@H](C)[C@H]1C(=O)OC[C@@H](NC(=O)c2cnc3ccccc3n2)C(=O)N[C@@H](C)C(=O)N(C)[C@H]2CSSC[C@@H](C(=O)N1C)N(C)C(=O)[C@H](C)NC(=O)[C@H](NC(=O)c1cnc3ccccc3n1)COC(=O)[C@H](C(C)C)N(C)C2=O | 7.26 | 5.39 |  |  |  | 0.39 |  |  |  |  |  |  | 
